Sampled rows, rich in hits. Any-hit rate of the full collection: about 1.7%.
FN deposit inh: fibronectin deposition inhibition; AID 743247; inhibition, % at 12.6 µM; AH1F fibroblasts, Alexa488-fibronectin deposition fluorescence, overnight; 350,000 tested, 0.086% active;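 active = mean inhibition across replicates of 30% or more, regardless of how many single replicates reach that level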;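 note: positive control wells lacked labelled fibronectin entirely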
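Test system: AH1F fibroblast monolayer depositing Alexa488-labelled fibronectin into matrix. Input: 10000 cells per well. Technique: fluorescence, ex 485 nm, em 525 nm. Buffer or medium: DMEM plus 2% serum, read in PBS. Timing: 1 h cell adhesion before compound, then overnight fibronectin incubation. Compound: single dose, pinned. Read-out basis: inhibition from reduced deposited-fibronectin fluorescence.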
PfHsp90 set2: reduces growth (ATP signal) of yeast expressing P. falciparum Hsp90 | S. cerevisiae expressing PfHsp90, BacTiter-Glo ATP, 48 h; yeast lacking PDR1 and PDR3 efflux regulators | inhibition, % at 9.4 µM | 310,000 tested, 0.32% active;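 active = every replicate shows inhibition above about 80%, whatever the replicate mean, limit read from the data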;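 note: 0% = DMSO neutral controls and 100% = 20 µM radicicol positive controls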
CSC inhib: blocks cancer stem cells | cancer stem cell-like cells viability, luminescence | inhibition, % at 7.5 µM | 300,000 tested, 1.1% active; in the data active = inhibition above about 75%; tested in HMLE shEcad cells
SKKanGAS inh: SKKanGAS growth inhibition; S. pyogenes SKKanGAS, kanamycin growth, BacTiter-Glo, 6 h; 300,000 tested, 1.3% active; inhibition, % at 7.5 µM;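 active = mean replicate score, as percent of positive control median, at least 50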;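 note: strain carries kanamycin resistance gene driven by streptokinase promoter and grows in 40 µg/ml kanamycin; loss of luminescence reflects streptokinase promoter inhibition or plain growth inhibition; 0% = median of DMSO wells and 100% = positive control at its reference dose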
PglD inh: inhibitors of Campylobacter jejuni PglD acetyltransferase | purified PglD enzyme, DTNB colorimetric CoA detection | inhibition, % at 12.5 µM | 360,000 tested, 0.098% active; in the data active = inhibition above about 16%, passing the limit was not always enough
Rtt109 Vps75: blocks Candida albicans Rtt109/Vps75 acetyltransferase activity; inhibition, % at 34.9 µM; Q5AAJ8; purified Rtt109/Vps75, ThioGlo CoA-SH fluorescence, 4 h; 330,000 tested, 0.16% active; AID 540336;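 active = inhibition of at least 50% in every replicate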
Target sequence (Q5AAJ8 whole entry, looked up): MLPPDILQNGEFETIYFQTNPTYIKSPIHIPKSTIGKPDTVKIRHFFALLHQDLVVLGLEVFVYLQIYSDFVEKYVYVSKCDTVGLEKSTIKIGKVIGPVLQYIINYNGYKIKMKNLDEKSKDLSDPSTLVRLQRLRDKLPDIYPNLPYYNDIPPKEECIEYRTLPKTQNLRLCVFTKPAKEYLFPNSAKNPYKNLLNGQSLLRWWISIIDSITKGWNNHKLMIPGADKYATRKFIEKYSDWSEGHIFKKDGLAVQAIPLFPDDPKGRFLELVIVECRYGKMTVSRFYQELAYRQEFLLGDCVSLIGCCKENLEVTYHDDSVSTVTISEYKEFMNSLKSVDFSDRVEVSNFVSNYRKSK
Starred values were filed as active, the others as inactive; ? = inconclusive; nt = no result given.

SMILES	FN deposit inh	PfHsp90 set2	CSC inhib	SKKanGAS inh	PglD inh	Rtt109 Vps75
COc1ccc(C(=O)Nc2ccc3c(c2)OC[C@H](C)NC[C@H](C)[C@H](OC)CN(C)C3=O)cc1	-1.8	nt	nt	nt	-1.8	nt
CCCc1cn(CC[C@@H]2CC[C@@H](NS(=O)(=O)c3ccccc3Cl)[C@H](CO)O2)nn1	-21.6	nt	nt	nt	-1.1	nt
COc1cc(/C=N/NC(=O)Cc2ccc(Br)cc2)cc(OC)c1O	-11.5	nt	-38.0	3.1	0.5	3.0
COc1cc(CNCc2ccc(C)cc2)cc(OC)c1OC	-4.1	-2.9	-2.3	-1.3	5.5	50.5*
C[C@H](CO)N1C[C@H](C)[C@H](CN(C)S(=O)(=O)c2ccccc2)Oc2ncc(Br)cc2C1=O	nt	nt	nt	nt	-3.5	nt
CCCCc1ccc(NC(=O)CSc2nc(=O)n(CCN(CC)CC)c3c2CCC3)cc1	-9.6	nt	79.7*	2.8	-2.1	?
O=c1c2ccccc2sn1-c1cccc(Cl)c1	nt	nt	nt	nt	0.1	nt
Cc1cc(NCCCn2ccnc2)n2nc(C)c(-c3ccc(Cl)cc3)c2n1	nt	8.8	124.7*	8.0	6.4	2.8
OCCN1CCN(CCCc2c3c(cc4c2CCC4)CCC3)CC1	2.8	6.8	94.8*	-1.0	-2.7	8.4
COc1ccccc1C#Cc1ccc2c(=O)c3ccccc3n(C)c2c1	4.2	nt	44.9	5.5	1.8	-14.2
Cc1cc(NC(=O)/C=C/c2ccc(Br)cc2)no1	0.8	35.9	39.6	1.1	nt	-5.8
O=C(C[C@H]1CC[C@@H](NC(=O)c2cccc(F)c2)[C@@H](CO)O1)NCCN1CCCC1	-6.9	nt	nt	nt	2.5	nt
NC(=S)N/N=C\c1c2ccccc2cc2ccccc12	-2.2	-28.5	14.3	nt	-1.8	8.7
Cn1c(=O)c2cc(S(=O)(=O)Nc3cc(C(=O)O)cc(C(=O)O)c3)ccc2n(C)c1=O	1.6	0.4	-2.3	-2.8	nt	2.4
CCCCCCCCCCCC(=O)c1c(O)cccc1O	nt	4.5	-5.0	103.2*	7.1	7.2
Cc1nc2ccccc2c2oc(C(=O)NCCCN3CCCC(C)C3)cc12 (stereo not drawn)	5.4	-8.5	-6.9	0.6	3.4	18.9
C/C(=N\Nc1ccc(C(=O)O)cc1)c1ccc2c(c1)Nc1ccccc1S2	0.6	-12.8	19.8	80.7*	-2.3	15.1
CCOC(=O)N1CCN(S(=O)(=O)c2ccc(C(=O)Nc3nnc(C4CC4)o3)cc2)CC1	-5.0	-47.6	5.5	2.6	nt	-10.8
Oc1c(Cl)cc(Cl)cc1/C=N/NC(=S)NC1CC2C=CC1C2 (stereo not drawn)	9.8	-20.4	100.2*	110.9*	16.3	-38.8
Clc1cc2c(nn1)Nc1ccccc1S2	-9.0	-19.0	-3.6	-1.0	nt	-5.9
CC(=NNC(=S)N1CC2CCC(CC2)C1)c1ccncn1	6.3	111.4*	nt	nt	nt	-1.2
Cc1cccc(NS(=O)(=O)c2ccc(NC(=O)CN(c3cc([N+](=O)[O-])ccc3C)S(C)(=O)=O)cc2)c1	-6.7	9.0	95.6*	16.3	8.0	nt
CC(C)NC(=O)N(C)C[C@@H]1OCCCC[C@@H](C)Oc2ccc(NS(=O)(=O)c3cn(C)cn3)cc2C(=O)N([C@H](C)CO)C[C@H]1C	-1.4	nt	nt	nt	-2.0	nt
C[C@H](NC(=O)C[C@@H]1C[C@@H]2c3cc(NS(=O)(=O)c4ccc(F)cc4)ccc3O[C@@H]2[C@H](CO)O1)c1ccccc1	9.7	nt	nt	nt	0.1	nt
CCCCNC(=O)c1cc2c(-c3ccc(Cl)cc3)nn(C)c2s1	-0.1	-6.2	4.4	-1.3	3.9	-6.2
SMILES	FN deposit inh	PfHsp90 set2	CSC inhib	SKKanGAS inh	PglD inh	Rtt109 Vps75
COc1ccc2c(C)nc(Nc3nc(-c4ccccc4)cc(=O)[nH]3)nc2c1	15.0	16.9	107.3*	74.3*	-2.1	1.2
C[C@H](NS(=O)(=O)OCC(Cl)(Cl)Cl)C1CC1c1ccccc1 (stereo partly drawn)	-4.5	4.9	39.5	23.7	4.7	13.9
CCOC(=O)C1=C(N)Oc2cc(O)ccc2C1c1cccc(Cl)c1 (stereo not drawn)	6.3	11.9	82.0*	38.1	-3.6	4.6
COc1ccccc1-c1cn(CC[C@H]2CC[C@H](NC(=O)CCN3CCCCC3)[C@H](CO)O2)nn1	-7.9	nt	nt	nt	-3.9	nt
CCC(C)n1ncn(-c2ccc(N3CCN(c4ccc(OCC5COC(Cn6cncn6)(c6ccc(Cl)cc6Cl)O5)cc4)CC3)cc2)c1=O (stereo not drawn)	12.8	92.2*	47.5	21.6	1.2	-4.6
COc1ccc(-c2ccc(C)cc2)cc1[C@H]1[C@@H]2C=CCC[C@@]2(C)C(=O)N1Cc1ccccc1	-16.5	-2.7	115.3*	41.4	-0.5	12.4
CC1(c2ccc(O)cc2)NC(=O)N(c2ccccc2)N1 (stereo not drawn)	-5.6	6.2	108.6*	0.3	-2.5	-3.5
Oc1[nH]c2ccccc2c1N=Nc1ccccn1	-2.1	9.5	nt	nt	nt	-10.7
Cc1ccc(C(=O)Nc2cccc(-c3ccc(N4CCOCC4)nn3)c2)cc1	-9.4	nt	-1.9	-3.0	-0.3	nt
Cc1nn(-c2ccccc2)c2sc(-c3n[nH]c(=S)o3)cc12	-10.6	-2.5	17.3	79.9*	0.2	24.7
C[C@@H]1CN([C@H](C)CO)C(=O)CCCn2cc(nn2)CO[C@@H]1CN(C)Cc1ccc(C(=O)O)cc1	10.7	nt	nt	nt	nt	nt
O=c1c2c(n3nnnc3n1Cc1ccccc1)-c1ccccc1CC21CCCC1	0.8	13.0	64.3	64.6*	-3.5	nt
CCOC(=O)/C(=C/c1ccc(OC(=O)c2ccccc2)cc1)C(C)=O	-3.1	106.1*	7.1	2.7	2.3	5.6
C[C@@H]1CN([C@@H](C)CO)C(=O)Cc2cc(NC(=O)Nc3ccc4c(c3)OCO4)ccc2O[C@H]1CN(C)C(=O)Nc1ccc(F)cc1	nt	nt	nt	nt	-1.8	nt
COc1ccc(S(=O)(=O)N(C)C[C@@H]2OCCCC[C@@H](C)Oc3ccc(NC(=O)CCCN(C)C)cc3C(=O)N([C@H](C)CO)C[C@H]2C)cc1	nt	nt	nt	nt	3.5	nt
O=C(Nc1ccc(F)cc1)N[C@@H]1CC[C@@H](CC(=O)N2CCOCC2)O[C@@H]1CO	5.4	nt	nt	nt	-2.4	nt
Cc1cc(C)n(-c2nc(SCC(=O)O)c3c4c(sc3n2)CCCC4)n1	nt	nt	13.3	57.4*	nt	nt
CO[C@H](CN(C)C(=O)c1cnccn1)[C@H](C)CN([C@H](C)CO)S(=O)(=O)c1ccc(Cl)cc1	7.6	nt	nt	nt	-0.7	nt
COC(=O)COc1c(Cl)cc(Cl)c2ccc(C)nc12	nt	-13.3	1.2	7.8	5.9	-8.3
CC(C)(C)c1ccc(NC(=O)N2CCCN(c3c(Cl)cncc3Cl)CC2)cc1	-3.8	-6.9	77.3*	15.7	nt	6.0
O=C(Nc1nc(-c2ccc(-c3ccccc3)cc2)cs1)C1CCCO1 (stereo not drawn)	nt	-25.0	8.8	63.9*	2.2	-3.0

Screening results deposited in PubChem by Broad Institute.
